Values after ≈ are worked out from the molar mass of the structure shown.
What was measured:
Type in all cases: functional
[1] = system: Mycobacteroides abscessus; experiment: Antibacterial activity against nonpigmented rapidly growing Mycobacterium abscessus after 3 days by broth microdilution method; conditions: 72 h
Method in brief: (§1)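 MIC by broth microdilution. Strains are collection strains and clinical isolates, grown on 5% sheep blood tryptic soy agar at 35°C for 4 days in room air. Inoculum is made straight from the blood agar plates in cation-supplemented Mueller-Hinton broth with 0.02% Tween 80. Doubling dilutions run 64 to 0.03 µg/ml. Plates are incubated at 30°C in room air and read at 3 days. E. coli ATCC 25922, S. aureus ATCC 29213 and E. faecalis ATCC 29212 serve as controls. MIC50 and MIC90 are given where ≥10 strains were tested, otherwise the range.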

[2] = system: Mycobacteroides chelonae; experiment: Antibacterial activity against nonpigmented rapidly growing Mycobacterium chelonae after 3 days by broth microdilution method; conditions: 72 h; method in brief: as §1
[3] = system: Mycolicibacterium peregrinum; experiment: Antibacterial activity against nonpigmented rapidly growing Mycobacterium peregrinum after 3 days by broth microdilution method; conditions: 72 h; method in brief: as §1
[4] = system: Mycolicibacterium fortuitum; experiment: Antibacterial activity against nonpigmented rapidly growing Mycobacterium fortuitum after 3 days by broth microdilution method; conditions: 72 h; method in brief: as §1
[5] = system: Mycobacterium mucogenicum; experiment: Antibacterial activity against nonpigmented rapidly growing Mycobacterium mucogenicum after 3 days by broth microdilution method; conditions: Mycolicibacterium mucogenicum, 72 h; method in brief: as §1
[6] = system: Mycolicibacterium mageritense; experiment: Antibacterial activity against nonpigmented rapidly growing Mycobacterium mageritense after 3 days by broth microdilution method; conditions: 72 h; method in brief: as §1
[7] = system: Mycobacterium alvei; experiment: Antibacterial activity against nonpigmented rapidly growing Mycobacterium alvei after 3 days by broth microdilution method; conditions: Mycolicibacterium alvei, 72 h; method in brief: as §1
[8] = system: Mycolicibacterium smegmatis; experiment: Antibacterial activity against nonpigmented rapidly growing Mycobacterium smegmatis after 3 days by broth microdilution method; conditions: 72 h; method in brief: as §1
[9] = system: Mycobacterium porcinum; experiment: Antibacterial activity against nonpigmented rapidly growing Mycobacterium porcinum after 3 days by broth microdilution method; conditions: Mycolicibacterium porcinum, 72 h; method in brief: as §1
[10] = system: Mycobacterium septicum; experiment: Antibacterial activity against nonpigmented rapidly growing Mycobacterium septicum after 3 days by broth microdilution method; conditions: Mycolicibacterium septicum, 72 h; method in brief: as §1
[11] = system: Mycobacterium wolinskyi; experiment: Antibacterial activity against nonpigmented rapidly growing Mycobacterium wolinskyi after 3 days by broth microdilution method; conditions: Mycolicibacterium wolinskyi, 72 h; method in brief: as §1

SMILES | MIC50 [1] [µg/mL] | MIC90 [1] [µg/mL] | MIC50 [2] [µg/mL] | MIC90 [2] [µg/mL] | MIC50 [3] [µg/mL] | MIC90 [3] [µg/mL] | MIC50 [4] [µg/mL] | MIC90 [4] [µg/mL] | MIC [5] [µg/mL] | MIC [6] [µg/mL] | MIC [7] [µg/mL] | MIC [8] [µg/mL] | MIC [9] [µg/mL] | MIC [10] [µg/mL] | MIC [11] [µg/mL]
NCC[C@H](O)C(=O)N[C@@H]1C[C@H](N)[C@@H](O[C@H]2O[C@H](CN)[C@@H](O)[C@H](O)[C@H]2O)[C@H](O)[C@H]1O[C@H]1O[C@H](CO)[C@@H](O)[C@H](N)[C@H]1O [AMIKACIN] | 2 (≈ 3.42 µM) | 8 (≈ 13.7 µM) | 1 (≈ 1.71 µM) | 16 (≈ 27.3 µM) | 0.5 (≈ 0.854 µM) | 1 (≈ 1.71 µM) | 1 (≈ 1.71 µM) | 2 (≈ 3.42 µM) | 0.25 (≈ 0.427 µM) | 0.5 (≈ 0.854 µM) | ≤ 0.5 | ≤ 0.03 | 0.25 (≈ 0.427 µM) | 1 (≈ 1.71 µM) | 1 (≈ 1.71 µM)
CO[C@@]1(NC(=O)Cc2cccs2)C(=O)N2C(C(=O)O)=C(COC(N)=O)CS[C@@H]21 [CEFOXITIN] | – | – | – | – | – | – | – | – | 0.5 (≈ 1.17 µM) | 1 (≈ 2.34 µM) | 2 (≈ 4.68 µM) | 1 (≈ 2.34 µM) | 2 (≈ 4.68 µM) | 32 (≈ 74.9 µM) | 1 (≈ 2.34 µM)
C[C@H]1COc2c(N3CCN(C)CC3)c(F)cc3c(=O)c(C(=O)O)cn1c23.C[C@H]1COc2c(N3CCN(C)CC3)c(F)cc3c(=O)c(C(=O)O)cn1c23.O [LEVOFLOXACIN] | 16 | 32 | 0.5 | 8 | 0.06 | 0.25 | 0.06 | 0.25 | 0.06 | ≤ 0.03 | ≤ 0.03 | ≤ 0.03 | 0.06 | 0.12 | 0.06
CC[C@H]1OC(=O)[C@H](C)[C@@H](O[C@H]2C[C@@](C)(OC)[C@@H](O)[C@H](C)O2)[C@H](C)[C@@H](O[C@@H]2O[C@H](C)C[C@H](N(C)C)[C@H]2O)[C@](C)(O)C[C@@H](C)CN(C)[C@H](C)[C@@H](O)[C@]1(C)O [AZITHROMYCIN] | 0.5 (≈ 0.668 µM) | 2 (≈ 2.67 µM) | 0.5 (≈ 0.668 µM) | 16 (≈ 21.4 µM) | 0.5 (≈ 0.668 µM) | 64 (≈ 85.4 µM) | 8 (≈ 10.7 µM) | > 64 | ≤ 0.03 | 2 (≈ 2.67 µM) | ≤ 0.03 | 0.06 (≈ 0.0801 µM) | 32 (≈ 42.7 µM) | 0.5 (≈ 0.668 µM) | 128 (≈ 171 µM)
NC[C@H]1O[C@H](O[C@H]2[C@H](O)[C@@H](O[C@H]3O[C@H](CO)[C@@H](O)[C@H](N)[C@H]3O)[C@H](N)C[C@@H]2N)[C@H](N)C[C@@H]1O [TOBRAMYCIN] | 8 (≈ 17.1 µM) | 16 (≈ 34.2 µM) | 4 (≈ 8.56 µM) | 16 (≈ 34.2 µM) | 4 (≈ 8.56 µM) | 8 (≈ 17.1 µM) | 16 (≈ 34.2 µM) | 32 (≈ 68.4 µM) | 1 (≈ 2.14 µM) | 8 (≈ 17.1 µM) | 4 (≈ 8.56 µM) | ≤ 0.03 | 1 (≈ 2.14 µM) | 0.5 (≈ 1.07 µM) | 8 (≈ 17.1 µM)

Further lines, results first:

MIC50 [1] [µg/mL] | MIC90 [1] [µg/mL] | MIC50 [2] [µg/mL] | MIC90 [2] [µg/mL] | MIC50 [3] [µg/mL] | MIC90 [3] [µg/mL] | MIC50 [4] [µg/mL] | MIC90 [4] [µg/mL] | MIC [5] [µg/mL] | MIC [6] [µg/mL] | MIC [7] [µg/mL] | MIC [8] [µg/mL] | MIC [9] [µg/mL] | MIC [10] [µg/mL] | MIC [11] [µg/mL] | SMILES
2 (≈ 6.04 µM) | 8 (≈ 24.1 µM) | 0.12 (≈ 0.362 µM) | 2 (≈ 6.04 µM) | ≤ 0.03 | 0.06 (≈ 0.181 µM) | ≤ 0.03 | 0.12 (≈ 0.362 µM) | ≤ 0.03 | ≤ 0.03 | ≤ 0.03 | 0.12 (≈ 0.362 µM) | ≤ 0.03 | 0.12 (≈ 0.362 µM) | 0.25 (≈ 0.754 µM) | O=C(O)c1cn(C2CC2)c2cc(N3CCNCC3)c(F)cc2c1=O [CIPROFLOXACIN]
0.06 (≈ 0.102 µM) | 0.5 (≈ 0.854 µM) | 0.12 (≈ 0.205 µM) | 0.5 (≈ 0.854 µM) | 0.06 (≈ 0.102 µM) | 0.06 (≈ 0.102 µM) | ≤ 0.03 | 0.25 (≈ 0.427 µM) | ≤ 0.03 | ≤ 0.03 | ≤ 0.03 | ≤ 0.03 | 0.06 (≈ 0.102 µM) | ≤ 0.03 | 0.12 (≈ 0.205 µM) | CN(C)c1cc(NC(=O)CNC(C)(C)C)c(O)c2c1C[C@H]1C[C@H]3[C@H](N(C)C)C(O)=C(C(N)=O)C(=O)[C@@]3(O)C(O)=C1C2=O [TIGECYCLINE]
≤ 0.03 | 1 (≈ 1.34 µM) | 0.06 (≈ 0.0802 µM) | 4 (≈ 5.35 µM) | 0.06 (≈ 0.0802 µM) | 2 (≈ 2.67 µM) | 2 (≈ 2.67 µM) | 16 (≈ 21.4 µM) | ≤ 0.03 | 2 (≈ 2.67 µM) | ≤ 0.03 | ≤ 0.03 | 0.5 (≈ 0.668 µM) | ≤ 0.03 | 32 (≈ 42.8 µM) | CC[C@H]1OC(=O)[C@H](C)[C@@H](O[C@H]2C[C@@](C)(OC)[C@@H](O)[C@H](C)O2)[C@H](C)[C@@H](O[C@@H]2O[C@H](C)C[C@H](N(C)C)[C@H]2O)[C@](C)(OC)C[C@@H](C)C(=O)[C@H](C)[C@@H](O)[C@]1(C)O [CLARITHROMYCIN]
1 (≈ 1.36 µM) | 16 (≈ 21.8 µM) | 0.5 (≈ 0.681 µM) | 32 (≈ 43.6 µM) | 1 (≈ 1.36 µM) | 16 (≈ 21.8 µM) | 64 (≈ 87.2 µM) | > 64 | ≤ 0.03 | 32 (≈ 43.6 µM) | ≤ 0.03 | 0.12 (≈ 0.164 µM) | 8 (≈ 10.9 µM) | 2 (≈ 2.73 µM) | 128 (≈ 174 µM) | CC[C@H]1OC(=O)[C@H](C)[C@@H](O[C@H]2C[C@@](C)(OC)[C@@H](O)[C@H](C)O2)[C@H](C)[C@@H](O[C@@H]2O[C@H](C)C[C@H](N(C)C)[C@H]2O)[C@](C)(O)C[C@@H](C)C(=O)[C@H](C)[C@@H](O)[C@]1(C)O [ERYTHROMYCIN]
> 64 | > 64 | 8 | 64 | 8 | 32 | 4 | 64 | ≤ 0.03 | ≤ 0.03 | ≤ 0.03 | ≤ 0.03 | 8 | 32 | 0.25 | C[C@H]1c2cccc(O)c2C(=O)C2=C(O)[C@]3(O)C(=O)C(C(N)=O)=C(O)[C@@H](N(C)C)[C@@H]3[C@@H](O)[C@@H]21.O [DOXYCYCLINE]

From ChEMBL document CHEMBL1275537, “In vitro activities of tigecycline and 10 other antimicrobials against nonpigmented rapidly growing mycobacteria” (2008)
